Results on 5 compounds are retold here after ChEMBL document CHEMBL1128262, “New steroidal antiinflammatory antedrugs: steroidal [16 alpha,17 alpha-d]-3'-carbethoxyisoxazolines” (1995).

The test system of assay [1] is Rattus norvegicus. Kind of assay: The body weight change of rats after administration of the compound. Format: functional. The essentials: (§1)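 Male Sprague-Dawley rats given 5-day once-daily topical steroid to right ears in acetone/DMSO, with croton oil to both ears. Afterward, body weight change, thymus weight change and plasma corticosterone (ng/mL) were recorded against controls. Five or six samples per group, mean ± SEM; ANOVA with Bonferroni post hoc test.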

Assay [2] concerns Rattus norvegicus. Description: The antiinflammatory activity was evaluated as %inhibition of croton oil induced ear edema in the left ear of rat At the dose of 135(nmol/ear). Format: functional. The procedure, abridged: (§2)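 Male Sprague-Dawley rats. Right ears dosed topically (acetone/DMSO vehicle, 25 µL) once daily for 5 days, with 5% croton oil applied 30 min after each dose. Left ears received vehicle plus croton oil to reflect systemic effect. Micrometer ear thickness read 5 h after croton oil. % inhibition computed against controls; ANOVA with Bonferroni test.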

The subject of assay [3] is Rattus norvegicus. Kind of assay: The antiinflammatory activity was evaluated as %inhibition of croton oil induced ear edema in the right ear of rat At the dose of 135(nmol/ear). Format: functional. The essentials: as §2
Assay [4] concerns Rattus norvegicus. Description: The plasma corticosterone (ng/ml) concentration was measured in rats after compound administration. Format: functional, organism-based. The essentials: as §1
For assay [5], the system named is Rattus norvegicus. Kind of assay: The thymus weight change of rats after administration of the compound. Format: functional. The essentials: as §1
Assay [6] deals with Rattus norvegicus. Kind of assay: The antiinflammatory activity was evaluated as %inhibition of croton oil induced ear edema in the left ear of rat at the dose of 101(nmol/ear). Format: functional. The essentials:
as §2

The test system of assay [7] is Rattus norvegicus. Kind of assay: The antiinflammatory activity was evaluated as %inhibition of croton oil induced ear edema in the right ear of rat at the dose of 101(nmol/ear). Format: functional. The essentials: as §2
Assay [8] has as its system Rattus norvegicus. Kind of assay: The antiinflammatory activity was evaluated as %inhibition of croton oil induced ear edema in the right ear of rat. Format: functional. The procedure, abridged:
as §2

The test system of assay [9] is Rattus norvegicus. Description: The antiinflammatory activity was evaluated as %inhibition of croton oil induced ear edema in the left ear of rat. Format: functional. The essentials: as §2
The test system of assay [10] is Rattus norvegicus. Description: The %inhibition of compound for croton oil -induced ear edema was measured in rats at 0.01 mg/ear. Format: functional. The essentials: (§3)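 Male Sprague-Dawley rats; initial ear thickness measured with spring-loaded micrometer. Single topical dose of steroid in 25 µL acetone/DMSO applied to ear surfaces, then 5% croton oil 30 min later. Ear thickness remeasured 5 h later at peak inflammation. % inhibition computed against vehicle-treated controls; five animals per group.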

The test system of assay [11] is Rattus norvegicus. Description: The %inhibition of compound for croton oil -induced ear edema was measured in rats at 0.1 mg/ear. Format: functional. The essentials: as §3
The subject of assay [12] is Rattus norvegicus. Description: The %inhibition of compound for croton oil -induced ear edema was measured in rats at 0.03 mg/ear. Format: functional. The essentials:
as §3

By Inhibition is commonly meant the change of the read-out against control, counted positive when it falls. For `CCOC(=O)C1=NO[C@]2(C(=O)CO)[C@H]1CC1C3CCC4=CC(=O)C=C[C@]4(C)[C@@]3(F)[C@@H](O)C[C@@]12C` (stereo partly specified), the Body weight change in [1] was 36 g. Also, the figures for the Inhibition in [2] and in [3] were 24.4% and 56.9%, respectively. The same compound returned a Plasma corticosterone in [4] of 48.6 ng/mL. In [5], this compound yielded a Thymus weight of 562 mg.
In turn, `CCOC(=O)C1=NO[C@]2(C(=O)COC(C)=O)[C@H]1CC1C3CCC4=CC(=O)C=C[C@]4(C)[C@@]3(F)[C@@H](O)C[C@@]12C` (stereo partly specified) yielded a Body weight change in [1] of 38 g. The Inhibition in assay [6] worked out at 8.9%; in [7], 51.2%. In assay [4], this compound returned a Plasma corticosterone of 134 ng/mL. The compound further showed a Thymus weight in [5] of 625 mg.
`C[C@]12C=CC(=O)C=C1CC[C@@H]1[C@@H]2[C@@H](O)C[C@@]2(C)[C@H]1CC[C@]2(O)C(=O)CO` [PREDNISOLONE] returned a Body weight change in [1] of 22.8 g. Also, the Inhibition in assay [8] was 66.7%; in assay [9] it was 49.6%. In assay [4], the Plasma corticosterone was 31.8 ng/mL. The compound also returned a Thymus weight in assay [5] of 369 mg.
On to `CCOC(=O)C1=NO[C@]2(C(=O)COC(C)=O)[C@H]1CC1C3CCC4=CC(=O)C=C[C@]4(C)[C@H]3[C@@H](O)C[C@@]12C` (stereo partly specified), for which the Inhibition in [10] turned out to be 14.9%; in [11], 35.7%; in [12] it was 21.4%.
Turning to `CCOC(=O)C1=NO[C@]2(C(=O)CO)[C@H]1CC1C3CCC4=CC(=O)C=C[C@]4(C)[C@H]3[C@@H](O)C[C@@]12C` (stereo partly specified), the Inhibition in [10] is reported as 31.3%; in assay [11], 44%; in assay [12], 44%.
